Reference: ChEMBL document CHEMBL1146554, “Antioxidative meroterpenoids from the brown alga Cystoseira crinita” (J Nat Prod, 2003)
Converted amounts (≈) assume the structure as drawn. The source made the active and inactive calls. No cut-off for these calls is given here.

Experiments:
[1] = test system: Radical scavenging activity; test: Antioxidant activity assessed as DPPH radical scavenging activity at 58 uM after 30 mins; type: functional
Procedure, shortened: (§1)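 Samples in EtOH (100 µL) mixed with 25 µL of 1 mM DPPH in EtOH plus 75 µL EtOH, then shaken briefly. Kept 30 min at room temperature in the dark. Absorbance read at 517 nm. % scavenging calculated against control, with blank and sample-blank corrections.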

[2] = Antioxidant activity assessed as inhibition of FeSO4-induced lipid peroxidation at 82 uM by TBARS assay; type: functional
Procedure, shortened: (§2)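 Linolenic acid methyl ester oxidized under FeSO4 catalysis in 50 mM phosphate buffer pH 7.2 at 50 °C. BHT in ethanol added to stop further oxidation. TBARS developed with trichloroacetic and thiobarbituric acid, 60 °C for 30 min. Read A532 minus A600 background. % inhibition calculated versus uninhibited control, with blank and sample-blank corrections.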

[3] = test system: Radical scavenging activity; test: Antioxidant activity assessed as DPPH radical scavenging activity at 115 uM after 30 mins; type: functional; procedure, shortened: as §1
[4] = Antioxidant activity assessed as inhibition of FeSO4-induced lipid peroxidation at 164 uM by TBARS assay; type: functional; procedure, shortened: as §2
[5] = Antioxidant activity assessed as inhibition of FeSO4-induced lipid peroxidation at 16 uM by TBARS assay; type: functional; procedure, shortened: as §2
[6] = test system: Radical scavenging activity; test: Antioxidant activity assessed as DPPH radical scavenging activity at 6 uM after 30 mins; type: functional; procedure, shortened: as §1
[7] = test system: Radical scavenging activity; test: Antioxidant activity assessed as DPPH radical scavenging activity at 12 uM after 30 mins; type: functional; procedure, shortened: as §1
[8] = Antioxidant activity assessed as inhibition of FeSO4-induced lipid peroxidation at 8 uM by TBARS assay; type: functional; procedure, shortened: as §2
[9] = test system: Radical scavenging activity; test: Antioxidant activity assessed as DPPH radical scavenging activity at 230 uM after 30 mins; type: functional; procedure, shortened: as §1
[10] = Antioxidant activity assessed as inhibition of FeSO4-induced lipid peroxidation at 33 uM by TBARS assay; type: functional; procedure, shortened: as §2
[11] = test system: Radical scavenging activity; test: Antioxidant activity assessed as DPPH radical scavenging activity at 23 uM after 30 mins; type: functional; procedure, shortened: as §1
Escherichia coli = test: Antimicrobial activity against Escherichia coli at 50 ug/disk by agar diffusion assay; type: functional, organism-based
Procedure, shortened: (§3)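 Agar diffusion assay with discs loaded at 50 µg/disk, run against the bacteria, fungi and the green microalga Chlorella fusca.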

Microbotryum violaceum = test: Antimicrobial activity against Microbotryum violaceum at 50 ug/disk by agar diffusion assay; type: functional, organism-based; procedure, shortened: as §3
[12] = test system: Aspergillus pseudoglaucus; test: Antimicrobial activity against Eurotium repens at 50 ug/disk by agar diffusion assay; type: functional, organism-based; procedure, shortened: as §3
Mycotypha microspora = test: Antimicrobial activity against Mycotypha microspora at 50 ug/disk by agar diffusion assay; type: functional, organism-based; procedure, shortened: as §3
[Chlorella] fusca = Antimicrobial activity against 'Chlorella' fusca at 50 ug/disk by agar diffusion assay; type: functional, organism-based; settings: Scenedesmus fuscus; procedure, shortened: as §3
Priestia megaterium = test: Antimicrobial activity against Bacillus megaterium at 50 ug/disk by agar diffusion assay; type: functional, organism-based; procedure, shortened: as §3
[13] = Superoxide radical scavenging activity assessed as trolox equivalents by photochemiluminescence assay
Procedure, shortened: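 Photochemiluminescence with luminol acting as photosensitizer and detection reagent, generating superoxide. Mix of 2.29 mL reagent 1 (solvent/diluent), 200 µL buffer reagent, 25 µL photosensitizer and 10 µL sample in ethanol or Trolox standard in water. Antioxidant capacity taken from the integral under the curve and expressed as Trolox equivalents.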

[14] = ABTS radical scavenging activity assessed as trolox equivalents by TEAC assay; type: physicochemical
Procedure, shortened: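 ABTS radical cation made by passing ABTS in PBS through manganese dioxide, then filtered (0.2 µm). Diluted in 5 mM PBS pH 7.4 to A734 0.700 and preincubated 2 h at room temperature. 1 mL radical mixed with 200 µL ethanolic sample, vortexed 30 s, centrifuged. A734 of lower phase read exactly 2 min after mixing. PBS and ethanol blanks included. Trolox standards used; value is mM Trolox equivalent to 1.0 mM compound.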

HepG2 = test: Cytotoxicity against human HepG2 cells; type: functional
Procedure, shortened: (§4)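 Cytotoxicity tested on HM02 gastric adenocarcinoma, HepG2 hepatocellular carcinoma and MCF7 breast adenocarcinoma lines following NCI standards.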

MCF7 = test: Cytotoxicity against human MCF7 cells; type: functional; procedure, shortened: as §4
[15] = Cytotoxicity against human HM02 cells; type: functional; procedure, shortened: as §4

SMILES | Activity [1] [%] | inhibition [2] [%] | Activity [3] [%] | inhibition [4] [%] | inhibition [5] [%] | Activity [6] [%] | Activity [7] [%] | inhibition [8] [%] | Activity [9] [%] | inhibition [10] [%] | Activity [11] [%] | Activity (Escherichia coli) | Activity (Microbotryum violaceum) | Activity [12] | Activity (Mycotypha microspora) | Activity ([Chlorella] fusca) | Activity (Priestia megaterium) | Activity [13] [mmol/L] | Activity [14] [mmol/L] | further results
CC1=CC(=O)C=C(C/C=C(\C)CC(=O)/C=C(\C)CC/C=C(\C)Cc2cc(C)co2)C1=O | 8.1 | 31.4 | 16 | 43.3 | 14.2 | 1 | 2.2 | 7.6 | 29 | 20.2 | 2.9 | – | – | – | – | – | – | – | – | –
CC(C)=CCC/C(C)=C/C(=O)C/C(C)=C/Cc1cc(O)cc(C)c1O | 29.8 | 43.1 | 59.1 | 66.8 | 19.8 | 2.6 | 3.7 | 9.2 | 94.1 | 22.2 | 11.2 | inactive | inactive | inactive | inactive | inactive | inactive | – | – | –
CC(C)=CC(O)C/C(C)=C/CC/C(C)=C/C(=O)C/C(C)=C/Cc1cc(O)cc(C)c1O (configuration not stated) | 49.2 | 55.4 | 93.2 | 68.9 | 11.7 | 4.6 | 7.4 | 7.8 | 96.1 | 17.6 | 18.1 | inactive | inactive | inactive | inactive | inactive | inactive | – | – | –
CC1=CC(=O)C=C(C/C=C(\C)CC(=O)/C=C(/C)CC/C=C(\C)Cc2cc(C)co2)C1=O | 12.2 | 38.7 | 22.8 | 54.4 | 16.1 | 1.1 | 1.8 | 11.1 | 38.6 | 24.4 | 5.5 | inactive | inactive | inactive | inactive | inactive | inactive | 1.41 | 0.3 | –
C/C(=C\C(=O)C/C(C)=C/Cc1cc(O)cc(C)c1O)CC/C=C(\C)Cc1cc(C)co1 | 65.4 | 69.3 | 95.2 | 74.9 | 25.8 | 8 | 12.5 | 15.1 | 95.4 | 41.2 | 24.9 | inactive | inactive | inactive | inactive | inactive | inactive | 1.06 | 0.08 | GI50 (HepG2): 1.8 µg/mL (≈ 4.26 µM); LC50 (HepG2): > 10 µg/mL; TGI (HepG2): 4 µg/mL (≈ 9.47 µM); GI50 (MCF7): 1.3 µg/mL (≈ 3.08 µM); LC50 (MCF7): 3.7 µg/mL (≈ 8.76 µM); TGI (MCF7): 2.1 µg/mL (≈ 4.97 µM); GI50 [15]: 0.3 µg/mL (≈ 0.71 µM); LC50 [15]: 3.4 µg/mL (≈ 8.05 µM); TGI [15]: 0.6 µg/mL (≈ 1.42 µM)
CC(C)=CCC/C(C)=C\C(=O)C/C(C)=C/Cc1cc(O)cc(C)c1O | 50.2 | 52.9 | 92.1 | 66.5 | 19.9 | 2.6 | 5.9 | 13.2 | 92.5 | 28.8 | 17.7 | – | – | – | – | – | – | – | – | –
CC(C)=CC(O)C/C(C)=C/CC/C(C)=C\C(=O)C/C(C)=C/Cc1cc(O)cc(C)c1O (configuration not stated) | 55.2 | 60.4 | 95.5 | 70.3 | 10.4 | 5.8 | 9.7 | 4.9 | 95.5 | 19.2 | 17.1 | inactive | inactive | inactive | inactive | inactive | inactive | – | – | –
C/C(=C/C(=O)C/C(C)=C/Cc1cc(O)cc(C)c1O)CC/C=C(\C)Cc1cc(C)co1 | 56.7 | 66.6 | 95.7 | 74.6 | 25.2 | 5.9 | 11 | 16.4 | 95.8 | 38.9 | 22.1 | inactive | inactive | inactive | inactive | inactive | inactive | 0.79 | 0.28 | GI50 (HepG2): 1.7 µg/mL (≈ 4.02 µM); LC50 (HepG2): > 10 µg/mL; TGI (HepG2): 5 µg/mL (≈ 11.8 µM); GI50 (MCF7): 0.9 µg/mL (≈ 2.13 µM); LC50 (MCF7): 3.6 µg/mL (≈ 8.52 µM); TGI (MCF7): 1.7 µg/mL (≈ 4.02 µM); GI50 [15]: 0.9 µg/mL (≈ 2.13 µM); LC50 [15]: 4.6 µg/mL (≈ 10.9 µM); TGI [15]: 2 µg/mL (≈ 4.73 µM)
CC(C)=CCC/C(C)=C/CC/C(C)=C/C(=O)C/C(C)=C/Cc1cc(O)cc(C)c1O | 67.4 | 61.7 | 95 | 70.8 | 17 | 6 | 8.6 | 13.3 | 94.4 | 24.3 | 24.4 | inactive | inactive | inactive | inactive | inactive | inactive | – | – | –
CC(C)=CCC/C(C)=C/CC/C(C)=C\C(=O)C/C(C)=C/Cc1cc(O)cc(C)c1O | 67.2 | 66.8 | 95.4 | 71.8 | 12.1 | 6.9 | 11.8 | 10.7 | 95.4 | 28.6 | 25.5 | inactive | inactive | inactive | inactive | inactive | inactive | 1.35 | 0.14 | –
Cc1c(C)c2c(c(C)c1O)CC[C@@](C)(CCC[C@H](C)CCC[C@H](C)CCCC(C)C)O2 [ALPHA-TOCOPHEROL] | 88.1 | 71.2 | 94.9 | 72.7 | 32.1 | 8.2 | 16.3 | 13.1 | 95.2 | 67.6 | 33.9 | – | – | – | – | – | – | 1.26 | 0.63 | –
CC(C)=CC(=O)C/C(C)=C/CC/C(C)=C/C(=O)C/C(C)=C/Cc1cc(O)cc(C)c1O | 80.8 | 70.1 | 95.7 | 72.2 | 20.3 | 7.6 | 14.3 | 13.6 | 95.5 | 39.9 | 29.1 | inactive | inactive | inactive | inactive | inactive | inactive | 1.39 | 0.37 | –
Cc1cc(C(C)(C)C)c(O)c(C(C)(C)C)c1 | 11.8 | 63.3 | 22 | 69.3 | 35.4 | 1.2 | 2.9 | 23.1 | 35.6 | 49.1 | 5.6 | – | – | – | – | – | – | – | – | –
